High-throughput results from PubChem.
Wnt bcat act = Wnt/beta-catenin pathway activators, primary screen, cell-based, plate reader, single point; Wnt/beta-catenin reporter cell assay, activator; 300,000 tested, 1.2% active; activation, % at 9.35 µM; in the data active means activation above about 30%, passing the limit was not always enough; inconclusive means no clear call, values can overlap the other calls;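 further: 0% = neutral control wells and 100% = positive control wells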
MITF act = activators of MITF-driven TRPM1 promoter reporter, primary screen, cell-based, SK-MEL-5, luciferase, single point | SK-MEL-5 TRPM1-promoter luciferase, 24 h; % of positive control, neutral wells = 0 | activation, % at 12.5 µM | 300,000 tested, 0.75% active | AID 588334, 2011;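 active means mean activation of at least 80% with every replicate also reaching 80%; inconclusive means mean reaches 80% but some replicate falls short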;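 further: 0% = neutral control wells and 100% = parthenolide positive control wells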
NSD2 HMT inh = NSD2 histone methyltransferase inhibitors, primary screen, biochemical, AlphaScreen, single concentration, set 2. AID 743445, 2014. inhibition, % at 12.5 µM. 310,000 tested, 0.54% active. NSD2 peptide methylation, 120 min; in the data active means inhibition above about 50%
esBAF inh = Bmi1 luciferase reporter increase in mESCs, primary screen, esBAF inhibitor project, mouse ES cells, Bmi1 luciferase knock-in, single point; 24 h; 100% = twice the neutral-well signal; reporter increase, % at 12.5 µM; 350,000 tested, 2% active; in the data active means activation above about 40%; inconclusive means no clear call, values can overlap the other calls;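 further: 0% = median of the plate's neutral control wells and 100% = double that signal; a rise in the Bmi1 reporter signal indicates esBAF inhibition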
Casp6 inh = human caspase-6 inhibitors, primary screen, biochemical, VEID-R110 fluorescence, single point, set 2; P55212; purified caspase-6, Z-VEID-R110 cleavage fluorescence; inhibition, % at 12.5 µM; 350,000 tested, 0.53% active; AID 686996, 2013;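 active means mean inhibition across replicates at least about 35%, with every replicate also reaching that limit, limit read from the data; inconclusive means only one of the two criteria met; inactive means neither criterion met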;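 further: 0% = median of neutral control wells and 100% = no fluorescence left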
Xi reactivation = activators of inactive X chromosome reactivation, primary screen, imaging, XiGFP fibroblasts, GFP high-content imaging, set 2; XiGFP mouse fibroblasts, % GFP-positive cells imaging, 3 d; cells co-treated with 5-aza-dC sensitizer; scaled so ellipticine positive control = 100%; 360,000 tested, 0.055% active; AID 743238, 2013; activation, % at 7.58 µM;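 active means mean normalized replicate activation at least 10% and every replicate at or above 10%; inconclusive means only one of the two criteria met; inactive means mean below 10% and not all replicates reach 10%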;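 further: 0% = median of on-plate neutral control wells and 100% = ellipticine 6 µM median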
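System: SV40-immortalized XiGFP fibroblast cells, line 68-5-11 / Incubation: 3-day compound exposure, then 15 min fixation at room temperature / Compound: single concentration per compound, delivered by pin transfer / Buffer or medium: DMEM plus 5-aza-dC sensitizer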
Active calls of the source: *. This is a sample that favours compounds with a hit; in the whole collection about 3% have one here.

Screening C/C(=N\Nc1nnc2c3ccccc3n(C)c2n1)c1ccc(C)o1 returned Wnt bcat act 2, MITF act 13, NSD2 HMT inh 1 and Xi reactivation 0.
Screening Cc1ccc(NCC(=O)N/N=C\C(Br)=C\c2ccccc2)cc1 returned Wnt bcat act 4, MITF act -5, NSD2 HMT inh 1, esBAF inh 55* and Casp6 inh -2.
Screening O=C(C1CCOCC1)N1C[C@H]2[C@@H](c3ccccc31)[C@H](CO)N2Cc1ccccc1 returned esBAF inh 2, Casp6 inh -2 and Xi reactivation 0.
For Cc1ccc(SCc2nn(C)c(Cl)c2C=O)cc1 the results were Wnt bcat act 6, MITF act 54, NSD2 HMT inh -2, esBAF inh 42*, Casp6 inh 1 and Xi reactivation 0.
`COc1cccc(NC(=O)N2C[C@@H](O)COC[C@@H]3O[C@H](CC(=O)NC4Cc5ccccc5C4)CC[C@H]32)c1` gave esBAF inh -2, Casp6 inh 1 and Xi reactivation 0.
For Oc1sc(C=Nc2ccccc2)c2ccccc12 the results were Wnt bcat act 58*, MITF act 40 and esBAF inh 77*.
`COc1ccc(C(=O)NC(=S)Nc2nc(C)cc(C)n2)cc1Br` gave Wnt bcat act 42*, NSD2 HMT inh -1, Casp6 inh 12 and Xi reactivation 0.
Oc1ccc(C=NNc2nc3ccccc3s2)c(O)c1 was read as Wnt bcat act -4, MITF act -13, NSD2 HMT inh 0, Casp6 inh -4 and Xi reactivation 0.
Cc1ccc(CNc2ccc(N3CCOCC3)cc2)cc1 was read as Wnt bcat act 0, MITF act 11, NSD2 HMT inh 12, esBAF inh 64*, Casp6 inh 1 and Xi reactivation 0.
`CNC[C@@H]1Oc2ccc(NS(C)(=O)=O)cc2C(=O)N(C)C[C@@H]1C` gave Xi reactivation 0.
Screening CCN(CC)C(=S)SCC(=O)c1ccccc1 returned NSD2 HMT inh -2 and esBAF inh 55*.
`COc1ccc(-c2nc3c4ccccc4ccn3c2CN2CCOCC2)cc1OC` gave Wnt bcat act 28, MITF act 44, NSD2 HMT inh 6, esBAF inh 57*, Casp6 inh 5 and Xi reactivation 0.
Screening Cc1ccccc1Nc1nc(N)nc(COC(=O)c2ccc(O)cc2)n1 returned Wnt bcat act 2, MITF act 14, NSD2 HMT inh 2 and Xi reactivation 1.
For CCOc1ccc(-c2cc(C(=O)Nc3ccc(F)cc3)[nH]n2)c(C)c1 the results were Wnt bcat act -4, NSD2 HMT inh -2, esBAF inh 65*, Casp6 inh 1 and Xi reactivation 0.
`CCOC(=O)C1(Cc2cccc(OC)c2)CCCN(C(=O)c2cc(C)[nH]n2)C1` (centres undefined) gave Wnt bcat act 11, MITF act 52, NSD2 HMT inh -1, Casp6 inh -3 and Xi reactivation 0.
For O=C(CC1CCCC1)Nc1cccc(Br)c1 the results were Wnt bcat act 6, MITF act 26, NSD2 HMT inh -5, esBAF inh 32, Casp6 inh 0 and Xi reactivation 0.
For O=C(NCc1ccco1)c1ccccc1-c1nc(-c2ccccc2)no1 the results were Wnt bcat act 1, MITF act -1, NSD2 HMT inh -7, esBAF inh -5 and Casp6 inh 1.
`CC(=O)Nc1ccc(C(=O)OCC(=O)N2CCCC2=O)cc1` gave Wnt bcat act -1, MITF act 1, NSD2 HMT inh -1, esBAF inh -2, Casp6 inh -1 and Xi reactivation 0.
